Assay results from ChEMBL document CHEMBL1123566, “Synthesis and cardiac electrophysiological activity of 2- and 3-[(substituted phenyl)alkyl]quinuclidines. Structure-activity relationships” (1987).
“And” between values parts separate entries of the source, which are not always exact repeats. Identical values can stand only once.

Columns and labels:
Canis familiaris [1] = assay: Conduction time was determined by intraduodenal administration of 10 mg/kg (low dose) of compound in anesthetized dogs. Value was reported for experiment 2; format: functional, Canis lupus familiaris
In short: (§1)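 Anesthetized dogs; compound given intraduodenally, generally as two doses, the second a cumulative (high) dose. LV functional refractory period and conduction time measured 15, 30 and 45 min after dosing; heart rate and blood pressure measured during nonpacing intervals. Values are % change from control, given per individual animal. Active if FRP or CT prolonged by ≥12%.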

Canis familiaris [2] = species on record: Canis familiaris; assay: In vitro electrophysiological evaluation in canine cardiac Purkinje fibres reported as % change for action potential duration at a concentration of 10 uM; format: functional, Canis lupus familiaris, Purkinje fiber
In short: (§2)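 Canine cardiac Purkinje fibres, intracellular microelectrode recording, paced at a basic cycle length of 1 s. APD95 and Vmax read simultaneously. Compound: 10 mM stock in deionized water, diluted into Tyrode's solution, tested over the stated concentration range. Each fibre used once as its own control. Result is % change from control, given at 10 µM or as the maximum with its concentration. M = <10% decrease or an increase in Vmax.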

Canis familiaris [3] = species on record: Canis familiaris; assay: In vitro electrophysiological evaluation in canine cardiac ventricular muscle reported as % change for conduction time(CT) at 10 uM at 0.1-100 uM concentration range; Minimal (<10% decrease or increase in CT).; format: functional, Canis lupus familiaris, Muscle tissue
Canis familiaris [4] = species on record: Canis familiaris; assay: In vitro electrophysiological evaluation in canine cardiac occurred is 100 uM; format: functional; conditions: Canis lupus familiaris; Heart
Canis familiaris [5] = species on record: Canis familiaris; assay: In vitro electrophysiological evaluation in canine cardiac ventricular muscle reported as % change for the functional refractory period (FRP) at 10 uM at concentration range of 0.1-100 uM; design: species or system Canis lupus familiaris, Muscle tissue
In short: (§3)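 Canine right ventricle and papillary muscle strips in oxygenated Tyrode's solution, fitted with stimulating and recording electrodes. The extra-stimulus conduction-interval method was adapted for in vitro use. FRP and CT were read from a conduction-interval curve before and after various compound concentrations, and expressed as percent change from control. Compounds were taken from 10 mM deionized-water stock into Tyrode's. Each strip was used once as its own control.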

Canis familiaris [6] = species on record: Canis familiaris; assay: (§4) In vitro electrophysiological activity in canine cardiac occurred is 10 uM; format: functional, Canis lupus familiaris, Heart
Canis familiaris [7] = species on record: Canis familiaris; assay: In vitro electrophysiological evaluation in canine cardiac Purkinje fibres reported as percent change Vmax at 10 uM at concentration range of 1-100 uM.; format: functional; conditions: Canis lupus familiaris, Purkinje fiber; in short: as §2
Canis familiaris [8] = assay: Heart rate was determined by intraduodenal administration of two dosages of 30 mg/kg of compound in anesthetized dogs. Value was reported for experiment 2; format: functional, Canis lupus familiaris; in short: as §1
Canis familiaris [9] = assay: Heart rate was determined by intraduodenal administration of two dosages of 10 mg/kg of compound in anesthetized dogs. Value was reported for experiment 1; format: functional, Canis lupus familiaris; in short: as §1
Canis familiaris [10] = assay: Conduction time was determined by intraduodenal administration of 10 mg/kg (low dose) of compound in anesthetized dogs. Value was reported for experiment 1; format: functional, Canis lupus familiaris; in short: as §1
Canis familiaris [11] = species on record: Canis familiaris; assay: In vitro electrophysiological evaluation in canine cardiac Purkinje fibres reported as % change for action potential duration at 10 uM at 0.1-100 uM concentration range; format: functional, Canis lupus familiaris, Purkinje fiber; in short: as §2
Canis familiaris [12] = assay: Heart rate was determined by intraduodenal administration of two dosages of 30 mg/kg of compound in anesthetized dogs. Value was reported for experiment 1; format: functional, Canis lupus familiaris; in short: as §1
Canis familiaris [13] = assay: Left ventricular refractory period was determined by intraduodenal administration of 30 mg/kg (high dose) of compound in anesthetized dogs. Value was reported for experiment 1; format: functional, Canis lupus familiaris, Cardiac ventricle
In short: (§5)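 Anesthetized dogs received two intraduodenal doses, the second cumulative (low dose/high dose). Left ventricular FRP and CT were measured 15, 30 and 45 min after dosing. Heart rate and mean blood pressure were taken during nonpacing intervals. Values are percent change from control. The vehicle was 5% dextrose in water/tragacanth. Activity was defined as ≥12% prolongation of FRP or CT.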

Canis familiaris [14] = assay: Mean arterial blood pressure was determined by intraduodenal administration of two dosages of 30 mg/kg of compound in anesthetized dogs. Value was reported for experiment 1; format: functional, Canis lupus familiaris; in short: as §5
Canis familiaris [15] = assay: Conduction time was determined by intraduodenal administration of 30 mg/kg (high dose) of compound in anesthetized dogs. Value was reported for experiment 1; format: functional, Canis lupus familiaris; in short: as §1
Canis familiaris [16] = species on record: Canis familiaris; assay: In vitro electrophysiological evaluation in canine cardiac Purkinje fibres reported as percent change Vmax at 10 uM at concentration range of 0.1-100 uM; Minimal (<10% decrease or increase in V max).; format: functional, organism-based; conditions: Canis lupus familiaris, Purkinje fiber; in short: as §2
Canis familiaris [17] = assay: Left ventricular refractory period was determined by intraduodenal administration of 10 mg/kg (low dose) of compound in anesthetized dogs. Value was reported for experiment 2; format: functional, Canis lupus familiaris, Cardiac ventricle; in short: as §5
Canis familiaris [18] = assay: Mean arterial blood pressure was determined by intraduodenal administration of two dosages of 10 mg/kg of compound in anesthetized dogs. Value was reported for experiment 1; format: functional, Canis lupus familiaris; in short: as §5
Canis familiaris [19] = species on record: Canis familiaris; assay: In vitro electrophysiological evaluation in canine cardiac ventricular muscle reported as maximum % change for conduction time(CT) at 0.1-100 uM concentration range; Minimal (<10% decrease or increase in CT).; format: functional, Canis lupus familiaris, Muscle tissue; in short: as §3
Canis familiaris [20] = assay: Mean arterial blood pressure was determined by intraduodenal administration of two dosages of 30 mg/kg of compound in anesthetized dogs. Value was reported for experiment 2; format: functional, Canis lupus familiaris; in short: as §5
Canis familiaris [21] = assay: Conduction time was determined by intraduodenal administration of 30 mg/kg (high dose) of compound in anesthetized dogs. Value was reported for experiment 2; format: functional, Canis lupus familiaris; in short: as §1
Canis familiaris [22] = species on record: Canis familiaris; assay: as §4; format: functional, Canis lupus familiaris, Heart; remark: listed apart in the source
Canis familiaris [23] = assay: Heart rate was determined by intraduodenal administration of two dosages of 10 mg/kg of compound in anesthetized dogs. Value was reported for experiment 2; format: functional, Canis lupus familiaris; in short: as §1
Canis familiaris [24] = assay: Mean arterial blood pressure was determined by intraduodenal administration of two dosages of 10 mg/kg of compound in anesthetized dogs. Value was reported for experiment 2; format: functional, Canis lupus familiaris; in short: as §5
Canis familiaris [25] = species on record: Canis familiaris; assay: In vitro electrophysiological evaluation in canine cardiac ventricular muscle reported as maximum % change for functional refractory period (FRP) at 0.1-100 uM concentration range; concentration at which it occurred is 100 uM; design: species or system Canis lupus familiaris, Muscle tissue; in short: as §3
Canis familiaris [26] = species on record: Canis familiaris; assay: In vitro electrophysiological evaluation in canine cardiac Purkinje fibres reported as maximum percent change Vmax concentration range of 0.1-100 uM; Minimal (<10% decrease or increase in V max).; format: functional; conditions: Canis lupus familiaris; Purkinje fiber; in short: as §2
Canis familiaris [27] = assay: Left ventricular refractory period was determined by intraduodenal administration of 30 mg/kg (high dose) of compound in anesthetized dogs. Value was reported for experiment 2; format: functional, Canis lupus familiaris, Cardiac ventricle; in short: as §5
Canis familiaris [28] = assay: Left ventricular refractory period was determined by intraduodenal administration of 10 mg/kg (low dose) of compound in anesthetized dogs. Value was reported for experiment 1; format: functional, Canis lupus familiaris, Cardiac ventricle; in short: as §5
Canis familiaris [29] = assay: Mean arterial blood pressure was determined by intraduodenal administration of two dosages of 30 mg/kg of compound in anesthetized dogs. Value was reported for experiment 3; format: functional, Canis lupus familiaris
Canis familiaris [30] = species on record: Canis familiaris; assay: In vitro electrophysiological evaluation in canine cardiac ventricular muscle reported as maximum % change for conduction time(CT) at 0.1-10 uM concentration range; Minimal (<10% decrease or increase in CT).; format: functional, Canis lupus familiaris, Muscle tissue; in short: as §3
Canis familiaris [31] = species on record: Canis familiaris; assay: In vitro electrophysiological evaluation in canine cardiac Purkinje fibres reported as percent change Vmax at 10 uM at concentration range of 0.1-10 uM; Minimal (<10% decrease or increase in V max).; format: functional; conditions: Canis lupus familiaris, Purkinje fiber; in short: as §2
Canis familiaris [32] = assay: Left ventricular refractory period was determined by intraduodenal administration of 30 mg/kg (high dose) of compound in anesthetized dogs. Value was reported for experiment 3; format: functional, Canis lupus familiaris, Cardiac ventricle; in short: as §5
Canis familiaris [33] = assay: Left ventricular refractory period was determined by intraduodenal administration of 10 mg/kg (low dose) of compound in anesthetized dogs. Value was reported for experiment 3; format: functional, Canis lupus familiaris, Cardiac ventricle; in short: as §5
Canis familiaris [34] = species on record: Canis familiaris; assay: In vitro electrophysiological evaluation in canine cardiac ventricular muscle reported as % change for conduction time(CT) at 10 uM at 0.1-10 uM concentration range; Minimal (<10% decrease or increase in CT).; format: functional, Canis lupus familiaris, Muscle tissue
Canis familiaris [35] = assay: Conduction time was determined by intraduodenal administration of 30 mg/kg (high dose) of compound in anesthetized dogs. Value was reported for experiment 3; format: functional, Canis lupus familiaris; in short: as §1
Canis familiaris [36] = species on record: Canis familiaris; assay: In vitro electrophysiological evaluation in canine cardiac ventricular muscle reported as % change for the functional refractory period (FRP) at 10 uM at concentration range of 0.1-10 uM; design: species or system Canis lupus familiaris, Muscle tissue; in short: as §3
Canis familiaris [37] = assay: Heart rate was determined by intraduodenal administration of two dosages of 30 mg/kg of compound in anesthetized dogs. Value was reported for experiment 3; format: functional, Canis lupus familiaris; in short: as §1
Canis familiaris [38] = species on record: Canis familiaris; assay: In vitro electrophysiological evaluation in canine cardiac Purkinje fibres reported as percent change Vmax at concentration range of 1-100 uM; conduction block; format: functional; conditions: Canis lupus familiaris; Purkinje fiber; in short: as §2
Canis familiaris [39] = assay: Heart rate was determined by intraduodenal administration of two dosages of 10 mg/kg of compound in anesthetized dogs. Value was reported for experiment 3; format: functional, Canis lupus familiaris; in short: as §1
Canis familiaris [40] = species on record: Canis familiaris; assay: In vitro electrophysiological evaluation in canine cardiac Purkinje fibres reported as percent change Vmax at concentration range of 0.1-10 uM; Minimal (<10% decrease or increase in V max).; format: functional; conditions: Canis lupus familiaris; Purkinje fiber; in short: as §2
Canis familiaris [41] = species on record: Canis familiaris; assay: In vitro electrophysiological evaluation in canine cardiac ventricular muscle reported as maximum % change for functional refractory period (FRP) at 0.1-10 uM concentration range; concentration at which it occurred is 10 uM; design: species or system Canis lupus familiaris, Muscle tissue; in short: as §3
Canis familiaris [42] = assay: Mean arterial blood pressure was determined by intraduodenal administration of two dosages of 10 mg/kg of compound in anesthetized dogs. Value was reported for experiment 3; format: functional, Canis lupus familiaris
Canis familiaris [43] = assay: Conduction time was determined by intraduodenal administration of 10 mg/kg (low dose) of compound in anesthetized dogs. Value was reported for experiment 3; format: functional, Canis lupus familiaris; in short: as §1
Canis familiaris [44] = species on record: Canis familiaris; assay: In vitro electrophysiological activity in canine cardiac occurred is 100 uM; format: functional, Canis lupus familiaris, Heart
Canis familiaris [45] = species on record: Canis familiaris; assay: In vitro electrophysiological evaluation in canine cardiac Purkinje fibres reported as percent change Vmax at 10 uM at concentration range of 1-100 uM; Minimal (<10% decrease or increase in V max).; format: functional; conditions: Canis lupus familiaris, Purkinje fiber; in short: as §2

SMILES	CT (Canis familiaris [1])	APD95 (Canis familiaris [2])	APD95 (Canis familiaris [6])	Vmax (Canis familiaris [7])	HR (Canis familiaris [8])	HR (Canis familiaris [9])	CT (Canis familiaris [10])	HR (Canis familiaris [12])	LV FRP (Canis familiaris [13])	Mean blood pressure (Canis familiaris [14])	CT (Canis familiaris [15])	LV FRP (Canis familiaris [17])	Mean blood pressure (Canis familiaris [18])	Mean blood pressure (Canis familiaris [20])	CT (Canis familiaris [21])	HR (Canis familiaris [23])	Mean blood pressure (Canis familiaris [24])	LV FRP (Canis familiaris [27])	LV FRP (Canis familiaris [28])	further results
CC(=O)C(CC1C(=O)C2CCN1CC2)C(=O)c1ccc([N+](=O)[O-])cc1.Cl (centres undefined)	9%	28%	28%	-18%	-32%	-11%	-3%	-14%	13%	12%	-3%	16%	10%	-30%	11%	-36%	-39%	22%	9%	CT (Canis familiaris [3]): <10%; Vmax (Canis familiaris [4]): -24%; FRP (Canis familiaris [5]): 21% and 28%; APD95 (Canis familiaris [11]): 29%; Vmax (Canis familiaris [16]): < 10%; CT (Canis familiaris [19]): <10%; APD95 (Canis familiaris [22]): 29%; FRP (Canis familiaris [25]): 23% and 30%; Vmax (Canis familiaris [26]): < 10%
CC(=O)C(CC1C(=O)C2CCN1CC2)C(=O)c1ccc(Cl)cc1.Cl (centres undefined)	0%	23%	23%	-10%	-28%	1%	3%	2%	1%	-6%	9%	11%	-5%	-16%	7%	-14%	-4%	18%	4%	Mean blood pressure (Canis familiaris [29]): 7%; CT (Canis familiaris [30]): <10%; Vmax (Canis familiaris [31]): < 10%; LV FRP (Canis familiaris [32]): 15%; LV FRP (Canis familiaris [33]): 11%; CT (Canis familiaris [34]): <10%; CT (Canis familiaris [35]): 13%; FRP (Canis familiaris [36]): 24%; HR (Canis familiaris [37]): -22%; Vmax (Canis familiaris [38]): 100%; HR (Canis familiaris [39]): -15%; Vmax (Canis familiaris [40]): < 10%; FRP (Canis familiaris [41]): 24%; Mean blood pressure (Canis familiaris [42]): 7%; CT (Canis familiaris [43]): 8%; APD95 (Canis familiaris [44]): -16%; Vmax (Canis familiaris [45]): < 10%
